Structures are written as SMILES. Several values for one entry are separate records, joined by “and”; a condition that tells them apart may be missing. Identical values can stand only once. Activity calls are given as the source filed them.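 The calls were made as follows: active = compounds lowering cell ATP signal with a fitted AC50 no higher than twice the top tested dose; inconclusive = flat curve with 30 to 70% signal loss, or poor fit; inactive = the rest.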

This note sets out measurements from PubChem BioAssay AID624289 (Broad Institute, 2012).

The test system of the first experiment is SK-MEL-5 viability, ATP luminescence (CellTiter-Glo), 24 h. Nature of the experiment: ATP-based cytotoxicity in parental melanoma cells – cell-based, CellTiter-Glo, dry powder samples, set 2, orthogonal assay for MITF inhibitor project, dose response (AID 624289).
Details: not given
Summed up:
(§1)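 Assay system: SK-MEL-5 human melanoma cells, parental line of primary-screen reporter. Timing: 24 h compound exposure at 37 °C, 5 min reagent, RT. Signal: CellTiter-Glo luminescence of cellular ATP after brief shaking. Doses: pinned compound dose series.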
Background: Cellular ATP, detected with luciferase, serves as a proxy for viable cell number.
As a reminder, the AC50 is the concentration at which the activity in the assay is half-maximal. In the case of `COc1ccc(C2=C(NC(=O)c3ccccc3Cl)C(=O)c3ccccc3C2=O)cc1`, the AC50 is 17.1 µM.

Regarding `CN1CCN(C2=C(NC(=O)c3ccccc3)C(=O)c3ccccc3C2=O)CC1`, the AC50 is 5.15 µM.

Consider `CN1CCN(C2=C(NS(=O)(=O)c3ccccc3)C(=O)c3ccccc3C2=O)CC1`, for which the AC50 was 11.1 µM.

With `Cc1ccc(C(=O)NC2=C(c3ccc(OC(F)(F)F)cc3)C(=O)c3ccccc3C2=O)o1`, the concentration at half-maximal activity (AC50) is 29.5 µM.

For `COc1cccc(-c2cc(C(=O)NC3=C(Cl)C(=O)c4ccccc4C3=O)ccc2OC)c1`, the concentration at half-maximal activity (AC50) was 22.4 µM.

As to `O=C(CNc1cccc2ccccc12)N/N=C/c1ccc([N+](=O)[O-])o1`, the concentration at half-maximal activity (AC50) is 19.8 µM.

With `CC(=O)NC1=C(c2cccc(Cl)c2)C(=O)c2ccccc2C1=O`, the concentration at half-maximal activity (AC50) is 11.5 µM.

Take `C=CCNC1=C(Cl)C(=O)c2ccccc2C1=O`: the AC50 was 5.18 µM and 7.1 µM.

Regarding `CCN1CCN(C2=C(Nc3ccccc3)C(=O)c3ccccc3C2=O)CC1`, the concentration at half-maximal activity (AC50) was 14.2 µM.

As for `CC(=O)N(C)C1=C(N2CCCCC2)C(=O)c2ccccc2C1=O`, the AC50 is 2.67 µM.

Turning to `CN1CCN(C2=C(NS(=O)(=O)c3ccc(Br)s3)C(=O)c3ccccc3C2=O)CC1`, the AC50 was 13.9 µM.

As for `C=CCNC1=C(N2CCCCC2)C(=O)c2ccccc2C1=O`, the AC50 was 2.66 µM.

In the case of `C=CCNC1=C(NCCN(CC)CC)C(=O)c2ccccc2C1=O`, the AC50 is 9.17 µM.

As for `COc1ccc(S(=O)(=O)N(C(C)=O)c2ccc(OC(C)=O)c3ccccc23)cc1[N+](=O)[O-]`, the AC50 is 19.9 µM.

Take `COc1ccc(C(=O)NC2=C(c3ccc(OC)cc3)C(=O)c3ccccc3C2=O)cc1`: the AC50 was 15 µM.

Consider `COc1ccc(C2=C(NC(=O)c3cccc(OC)c3)C(=O)c3ccccc3C2=O)cc1`, for which the concentration at half-maximal activity (AC50) is 24.4 µM.

`CCN1CCN(C2=C(NS(=O)(=O)c3cccs3)C(=O)c3ccccc3C2=O)CC1`: the AC50 was 19.2 µM.

Take `NC1=C(NC(=O)c2ccccc2)C(=O)c2ccccc2C1=O`: the AC50 was 10.1 µM.

In the case of `C=CCNC1=C(NCCCN(CC)CC)C(=O)c2ccccc2C1=O`, the AC50 is 11.5 µM.

Regarding `Cc1ccc(C(=O)NC2=C(c3ccccc3)C(=O)c3ccccc3C2=O)o1`, the AC50 was 19.3 µM.

Regarding `O=C(NC1=C(N2CCOCC2)C(=O)c2ccccc2C1=O)c1ccc(Br)cc1`, the concentration at half-maximal activity (AC50) is 15.9 µM.

Take `CCN(CC)CCNC1=C(Nc2ccccc2)C(=O)c2ccccc2C1=O`: the AC50 was 36.4 µM.

For `O=C1C(NS(=O)(=O)c2ccc(Br)s2)=C(N2CCCCC2)C(=O)c2ccccc21`, the AC50 is 28.9 µM.

For the compound `CC(=O)NC1=C(c2ccc3c(c2)oc2ccccc23)C(=O)c2ccccc2C1=O`, the half-maximal activity concentration (AC50) was 17.4 µM.

Consider `CCN(CC)CCCNC1=C(Nc2ccccc2)C(=O)c2ccccc2C1=O`, for which the AC50 is 21.1 µM.

In the case of `Cc1nc2ccccc2n1/N=C/c1ccc([N+](=O)[O-])s1`, the concentration at half-maximal activity (AC50) is 6.5 µM.

Regarding `C=CCNC1=C(N2CCSCC2)C(=O)c2ccccc2C1=O`, the AC50 was 12.3 µM.

For the compound `O=C(NC1=C(c2ccccc2)C(=O)c2ccccc2C1=O)c1ccc(Br)cc1`, the AC50 is 28.9 µM.

Take `COc1ccc(C2=C(NC(=O)c3ccc(OC)cc3-c3cccc(OC)c3)C(=O)c3ccccc3C2=O)cc1`: the AC50 is > 70 µM (inactive).

With `NC1=C(c2ccccc2)C(=O)c2ccccc2C1=O`, the concentration at half-maximal activity (AC50) is 28.5 µM.

`O=C(NC1=C(N2CCSCC2)C(=O)c2ccccc2C1=O)c1ccc(Br)cc1`: the AC50 is 28.1 µM.

Consider `CN1CCN(C2=C(NS(=O)(=O)c3ccc(Br)cc3)C(=O)c3ccccc3C2=O)CC1`, for which the AC50 is > 70 µM (inactive).

Turning to `CC(=O)NC1=C(c2ccc(Cl)cc2)C(=O)c2ccccc2C1=O`, the concentration at half-maximal activity (AC50) is 15.8 µM.

On to `NC1=CC(=O)c2ccccc2C1=O`, for which the half-maximal activity concentration (AC50) was 7.35 µM.

For `COc1ccc(C2=C(NC(=O)c3ccc(Cl)cc3)C(=O)c3ccccc3C2=O)cc1`, the AC50 is 25.2 µM.

With `O=C1C(NS(=O)(=O)c2ccccc2)=C(N2CCOCC2)C(=O)c2ccccc21`, the concentration at half-maximal activity (AC50) is 19.4 µM.

Take `O=C(NC1=C(N2CCN(c3ccccc3)CC2)C(=O)c2ccccc2C1=O)c1ccccc1`: the AC50 was > 70 µM (inactive).

As for `O=C1C(NS(=O)(=O)c2ccc(Br)cc2)=C(N2CCSCC2)C(=O)c2ccccc21`, the half-maximal activity concentration (AC50) was 32.5 µM.

Consider `COc1ccc(C(=O)NC2=C(c3ccccc3)C(=O)c3ccccc3C2=O)cc1`, for which the half-maximal activity concentration (AC50) is 21.5 µM.

For the compound `C[C@@H](NC1=C(Nc2ccccc2)C(=O)c2ccccc2C1=O)c1ccccc1`, the AC50 was > 70 µM (inactive).

Consider `O=C1C(NS(=O)(=O)c2ccc(Br)cc2)=C(N2CCN(c3ccccc3)CC2)C(=O)c2ccccc21`, for which the concentration at half-maximal activity (AC50) is 25.2 µM.

As to `CN1CCN(C2=C(Nc3ccccc3)C(=O)c3ccccc3C2=O)CC1`, the concentration at half-maximal activity (AC50) was 14.1 µM.

As to `O=C(NC1=C(c2ccccc2)C(=O)c2ccccc2C1=O)c1ccco1`, the AC50 is 20.4 µM.

With `CC(=O)N(C)C1=C(N2CCOCC2)C(=O)c2ccccc2C1=O`, the AC50 was 5.55 µM.

Take `C=C1C(=O)OC2C1CC/C(C)=C\CCC1(C)OC21` (centres undefined): the AC50 is > 70 µM (inactive).

Turning to `COc1ccc(C2=C(NC(C)=O)C(=O)c3ccccc3C2=O)cc1`, the AC50 is 11.7 µM.

As for `O=C1C(Nc2ccccc2)=C(N2CCOCC2)C(=O)c2ccccc21`, the half-maximal activity concentration (AC50) is 29.3 µM and 24.5 µM.

Take `C=CCNC1=C(N2CCOCC2)C(=O)c2ccccc2C1=O`: the AC50 was 6.79 µM.

Take `O=C(NC1=C(Cl)C(=O)c2ccccc2C1=O)c1ccccc1`: the half-maximal activity concentration (AC50) is 4.73 µM.

Turning to `CCN1c2ccccc2NC2N=C(OC)C(c3ccccc3)C21` (centres undefined), the half-maximal activity concentration (AC50) is 11.1 µM.

With `O=C1C(Nc2ccccc2)=C(N2CCCCC2)C(=O)c2ccccc21`, the half-maximal activity concentration (AC50) is 8.69 µM.

For the compound `O=C(NC1=C(c2ccc(Oc3ccccc3)cc2)C(=O)c2ccccc2C1=O)c1ccccc1`, the AC50 was > 70 µM (inactive).

For `CC(=O)NC1=C(c2ccc(Oc3ccccc3)cc2)C(=O)c2ccccc2C1=O`, the AC50 was 14.2 µM.

In the case of `CCN1CCN(C2=C(NS(=O)(=O)c3ccc(Br)cc3)C(=O)c3ccccc3C2=O)CC1`, the concentration at half-maximal activity (AC50) is 25.4 µM.

On to `O=C(NC1=C(c2ccc(OC(F)(F)F)cc2)C(=O)c2ccccc2C1=O)c1ccccc1`, for which the AC50 is 24.3 µM.

For `C=CCNC1=C(N(C)C(C)=O)C(=O)c2ccccc2C1=O`, the concentration at half-maximal activity (AC50) is 0.274 µM.

With `NC1=C(c2ccc(OC(F)(F)F)cc2)C(=O)c2ccccc2C1=O`, the AC50 was > 70 µM (inactive).

`CCN1CCN(C2=C(NS(=O)(=O)c3ccc(Br)s3)C(=O)c3ccccc3C2=O)CC1`: the AC50 was 26.1 µM.

Consider `O=C(NC1=C(c2ccc(OC(F)(F)F)cc2)C(=O)c2ccccc2C1=O)c1ccco1`, for which the half-maximal activity concentration (AC50) is 23.1 µM.

In the case of `O=C1C=C(Nc2ccccc2)C(=O)c2ccccc21`, the AC50 is 1.46 µM.

Take `CCN1CCN(C2=C(NC(=O)c3ccc(Br)cc3)C(=O)c3ccccc3C2=O)CC1`: the AC50 was 3.7 µM.

As for `COc1ccc(C2=C(NC(=O)c3ccc4ccccc4c3)C(=O)c3ccccc3C2=O)cc1`, the AC50 was > 70 µM (inactive).

Consider `O=C1C(NS(=O)(=O)c2ccc(Br)cc2)=C(N2CCCCC2)C(=O)c2ccccc21`, for which the concentration at half-maximal activity (AC50) is 32.6 µM.

For the compound `O=C1C(NS(=O)(=O)c2ccc(Br)s2)=C(N2CCSCC2)C(=O)c2ccccc21`, the concentration at half-maximal activity (AC50) is 29.1 µM.

`CN1CCN(C2=C(NC(=O)c3ccc(Br)cc3)C(=O)c3ccccc3C2=O)CC1`: the AC50 is 3.05 µM.

For `C=CCNC1=C(NS(=O)(=O)c2cccs2)C(=O)c2ccccc2C1=O`, the AC50 was 24.4 µM.

As for `CC(=O)NC1=C(c2ccccc2)C(=O)c2ccccc2C1=O`, the AC50 is 15.2 µM.

On to `O=C(NC1=C(N2CCOCC2)C(=O)c2ccccc2C1=O)c1ccccc1`, for which the half-maximal activity concentration (AC50) is 18.2 µM.

With `COc1ccc(C2=C(NC(=O)c3ccccc3OC)C(=O)c3ccccc3C2=O)cc1`, the AC50 was > 70 µM (inactive).

For the compound `O=C(NC1=C(N2CCSCC2)C(=O)c2ccccc2C1=O)c1ccccc1`, the AC50 was 13.2 µM.

As to `COc1cccc(C2=C(NC(=O)c3ccccc3)C(=O)c3ccccc3C2=O)c1`, the AC50 is 19.1 µM.

As to `COC1=C(NS(=O)(=O)c2ccccc2)C(=O)c2ccccc2C1=O`, the AC50 was 7.28 µM.

In the case of `O=C1C(NS(=O)(=O)c2ccc(Br)s2)=C(N2CCOCC2)C(=O)c2ccccc21`, the concentration at half-maximal activity (AC50) was 23.2 µM.

With `C=CCNC1=C(NS(=O)(=O)c2ccc(Br)cc2)C(=O)c2ccccc2C1=O`, the AC50 was 24.4 µM.

Consider `O=C1C(NS(=O)(=O)c2ccc(Br)cc2)=C(N2CCOCC2)C(=O)c2ccccc21`, for which the AC50 was 12.2 µM.

With `CC(=O)N(C)C1=C(N2CCN(C)CC2)C(=O)c2ccccc2C1=O`, the AC50 was 3.16 µM.

With `CCN1CCN(C2=C(N(C)C(C)=O)C(=O)c3ccccc3C2=O)CC1`, the half-maximal activity concentration (AC50) was 3.29 µM.

As for `O=C1C(NS(=O)(=O)c2cccs2)=C(N2CCOCC2)C(=O)c2ccccc21`, the AC50 was 21.1 µM.

As to `COc1ccc(C2=C(NC(=O)c3cccc(Cl)c3)C(=O)c3ccccc3C2=O)cc1`, the AC50 was 23.1 µM.

`CCN(CC)CCCCNC1=C(Nc2ccccc2)C(=O)c2ccccc2C1=O`: the AC50 is 33.2 µM.

For `C=CCNC1=C(N2CCN(CC)CC2)C(=O)c2ccccc2C1=O`, the AC50 is 20.1 µM.

In the case of `O=C1C(Nc2ccccc2)=C(N2CCN(c3ccccc3)CC2)C(=O)c2ccccc21`, the AC50 was > 70 µM (inactive).

On to `C=CCNC1=C(NCCCN2CCOCC2)C(=O)c2ccccc2C1=O`, for which the concentration at half-maximal activity (AC50) was 33.1 µM.

`CCN(CC)CCCNC1=C(N(C)C(C)=O)C(=O)c2ccccc2C1=O`: the half-maximal activity concentration (AC50) is 3.19 µM.

Take `CCN1CCN(C2=C(NC(=O)c3ccccc3)C(=O)c3ccccc3C2=O)CC1`: the half-maximal activity concentration (AC50) was 5.2 µM.

For `O=C1C(NS(=O)(=O)c2ccc(Br)cc2)=C(c2ccccc2)C(=O)c2ccccc21`, the concentration at half-maximal activity (AC50) is 30.9 µM.

Regarding `O=C(NC1=C(c2ccccc2)C(=O)c2ccccc2C1=O)c1ccccc1`, the AC50 is 20.6 µM.

On to `C=CCNC1=C(N2CCN(C)CC2)C(=O)c2ccccc2C1=O`, for which the AC50 is 20.1 µM.

Test system in a further experiment: not listed separately
The experiment is described as above. Particulars: SK-MEL-5 viability, ATP luminescence (CellTiter-Glo), 24 h; at 35 µM (top of the series). Summed up: as §1
With `C=CCNC1=C(NCC=C)C(=O)c2ccccc2C1=O`, the activity change, negative = inhibition was -6.6% (inactive).
